From article PMC4958579 (Cell chemical biology, 2016)

Key:
PC9 lung cancer cells = experiment: Colony formation assay, PC9; assay type: cell-based, human; conditions: 5 μM
MDA-MB-231 cells [1] = experiment: Colony formation assay, MDA-MB-231; assay type: cell-based, human; conditions: 5 μM
Procedure, shortened: (§1)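 Cells were treated with DMSO or 5 μM test compound and colonies quantified by image intensity. Percent intensity was normalized to the average percent intensity of DMSO-treated cells, with SEM error bars. Data are from biological duplicate experiments, each run in triplicate.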

MDA-MB-231 cells [2] = experiment: Western blot of global histone methylation, MDA-MB-231; assay type: cell-based, human; conditions: 5 μM, 3 days
Procedure, shortened: (§2)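 Cells were exposed to DMSO or 5 μM test compound for 3 days and histone marks detected by western blot. Fold is H3K4me3 band intensity over total H3, normalized to the DMSO control. Data are from biological duplicate experiments, each run in duplicate.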

ZR-75-1 cells = experiment: Colony formation assay, ZR-75-1; assay type: cell-based, human; conditions: 5 μM
Procedure, shortened: as §1

MCF7 cells [3] = experiment: Colony formation assay, MCF7; assay type: cell-based, human; conditions: 5 μM
Procedure, shortened: as §1

MCF7 cells [4] = experiment: Real time RT-PCR of KDM5 target genes, MCF7; assay type: cell-based, human; conditions: 5 μM for 3 days
Procedure, shortened: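 MCF7 cells were exposed to DMSO or 5 μM test compound for 3 days. BRCA1, STK6, BUB3, BUB1B, MT1F and MT1H mRNA levels were then quantified by real-time RT-PCR, with SEM error bars.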

BT474 cells = experiment: Colony formation assay, BT474; assay type: cell-based, human; conditions: 5 μM
Procedure, shortened: as §1

[5] = system: MCF10A immortalized, non-transformed mammary epithelial cells; experiment: Colony formation assay, MCF10A; assay type: cell-based, human; conditions: 5 μM
MCF7 cells [6] = experiment: Western blot of global histone methylation, MCF7; assay type: cell-based, human; conditions: 5 μM, 3 days
Procedure, shortened: as §2

[7] = target: KDM6B catalytic domain (residues 1043-1682) (Homo sapiens, UniProt O15054); experiment: AlphaScreen demethylase assay, KDM6B; assay type: biochemical; conditions: at 50 μM, the highest inhibitor concentration tested
KDM6B catalytic domain (residues 1043-1682), sequence (O15054 1043-1682 isoform O15054-1): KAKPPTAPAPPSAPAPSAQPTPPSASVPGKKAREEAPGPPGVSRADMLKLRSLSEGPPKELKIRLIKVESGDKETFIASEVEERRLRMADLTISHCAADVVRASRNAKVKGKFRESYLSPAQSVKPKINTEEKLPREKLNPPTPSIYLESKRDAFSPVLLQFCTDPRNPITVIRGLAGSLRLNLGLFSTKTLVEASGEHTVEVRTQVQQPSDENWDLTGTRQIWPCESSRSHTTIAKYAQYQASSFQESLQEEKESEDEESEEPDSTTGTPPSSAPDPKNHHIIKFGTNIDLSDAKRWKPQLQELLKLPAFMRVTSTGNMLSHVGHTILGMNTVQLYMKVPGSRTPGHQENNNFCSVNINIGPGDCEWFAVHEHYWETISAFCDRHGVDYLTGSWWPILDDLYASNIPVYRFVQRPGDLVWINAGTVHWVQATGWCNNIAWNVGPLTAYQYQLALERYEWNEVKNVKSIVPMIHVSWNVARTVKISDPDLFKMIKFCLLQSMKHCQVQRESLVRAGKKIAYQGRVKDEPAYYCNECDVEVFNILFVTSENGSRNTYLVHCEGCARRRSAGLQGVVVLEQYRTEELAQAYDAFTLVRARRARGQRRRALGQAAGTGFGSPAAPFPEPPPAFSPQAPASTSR
Procedure, shortened: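 Purified KDM6B catalytic domain (residues 1043-1682) was assayed by AlphaScreen for demethylase activity across a test-compound concentration series, with 50 μM the highest concentration tested. IC50 was averaged from 4 independent experiments, with S.E.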

full-length KDM6A = full-length KDM6A (Homo sapiens, UniProt O15550); experiment: AlphaScreen demethylase assay, KDM6A; assay type: biochemical; conditions: at 50 μM, the highest inhibitor concentration tested
full-length KDM6A, sequence (O15550 whole entry, species assumed): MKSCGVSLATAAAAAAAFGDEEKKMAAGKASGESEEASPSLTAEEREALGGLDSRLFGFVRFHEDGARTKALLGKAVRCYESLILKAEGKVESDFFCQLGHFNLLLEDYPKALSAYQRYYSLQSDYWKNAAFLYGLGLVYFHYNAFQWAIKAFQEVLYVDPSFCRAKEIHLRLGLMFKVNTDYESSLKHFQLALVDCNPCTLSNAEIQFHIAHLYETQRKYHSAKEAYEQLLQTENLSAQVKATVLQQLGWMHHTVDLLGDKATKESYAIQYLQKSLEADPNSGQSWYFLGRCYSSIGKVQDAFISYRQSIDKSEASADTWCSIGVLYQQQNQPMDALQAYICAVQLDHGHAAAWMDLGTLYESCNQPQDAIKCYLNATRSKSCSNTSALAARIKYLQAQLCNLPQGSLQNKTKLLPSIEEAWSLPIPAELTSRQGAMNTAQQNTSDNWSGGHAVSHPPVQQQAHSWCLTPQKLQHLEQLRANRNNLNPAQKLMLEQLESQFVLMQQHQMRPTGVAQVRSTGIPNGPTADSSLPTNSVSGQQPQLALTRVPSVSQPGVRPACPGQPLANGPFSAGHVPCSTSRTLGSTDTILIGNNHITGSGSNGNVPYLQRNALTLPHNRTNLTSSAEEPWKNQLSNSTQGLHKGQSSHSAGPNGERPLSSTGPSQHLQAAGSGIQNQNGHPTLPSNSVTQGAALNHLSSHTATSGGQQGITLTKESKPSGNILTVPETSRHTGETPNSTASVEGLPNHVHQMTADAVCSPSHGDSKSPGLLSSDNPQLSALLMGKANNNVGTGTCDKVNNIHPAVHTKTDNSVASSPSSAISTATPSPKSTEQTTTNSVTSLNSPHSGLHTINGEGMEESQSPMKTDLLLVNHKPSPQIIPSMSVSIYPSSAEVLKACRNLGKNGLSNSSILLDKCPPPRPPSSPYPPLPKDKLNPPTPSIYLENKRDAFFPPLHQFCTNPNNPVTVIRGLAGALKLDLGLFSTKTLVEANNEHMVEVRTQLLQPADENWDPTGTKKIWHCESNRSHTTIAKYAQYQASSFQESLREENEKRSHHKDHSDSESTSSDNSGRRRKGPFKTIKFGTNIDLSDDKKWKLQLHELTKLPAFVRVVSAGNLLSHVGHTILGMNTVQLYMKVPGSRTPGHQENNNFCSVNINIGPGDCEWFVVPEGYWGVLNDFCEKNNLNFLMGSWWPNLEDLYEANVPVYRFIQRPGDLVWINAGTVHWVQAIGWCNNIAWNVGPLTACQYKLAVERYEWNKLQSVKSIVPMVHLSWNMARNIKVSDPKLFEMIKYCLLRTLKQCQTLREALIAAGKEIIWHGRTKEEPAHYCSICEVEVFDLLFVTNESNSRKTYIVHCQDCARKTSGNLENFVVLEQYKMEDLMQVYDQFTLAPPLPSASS
Procedure, shortened: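 Full-length KDM6A demethylase activity measured by AlphaScreen with test compound up to 50 μM, the highest concentration tested. Two independent experiments; average and S.E. reported.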

[8] = target: Flag-tagged full-length KDM5C (Homo sapiens, UniProt P41229); experiment: AlphaLISA / AlphaScreen demethylase assay, KDM5C; assay type: biochemical; conditions: nanomolar enzyme concentration; two independent assays
Flag-tagged full-length KDM5C, sequence (P41229 whole entry): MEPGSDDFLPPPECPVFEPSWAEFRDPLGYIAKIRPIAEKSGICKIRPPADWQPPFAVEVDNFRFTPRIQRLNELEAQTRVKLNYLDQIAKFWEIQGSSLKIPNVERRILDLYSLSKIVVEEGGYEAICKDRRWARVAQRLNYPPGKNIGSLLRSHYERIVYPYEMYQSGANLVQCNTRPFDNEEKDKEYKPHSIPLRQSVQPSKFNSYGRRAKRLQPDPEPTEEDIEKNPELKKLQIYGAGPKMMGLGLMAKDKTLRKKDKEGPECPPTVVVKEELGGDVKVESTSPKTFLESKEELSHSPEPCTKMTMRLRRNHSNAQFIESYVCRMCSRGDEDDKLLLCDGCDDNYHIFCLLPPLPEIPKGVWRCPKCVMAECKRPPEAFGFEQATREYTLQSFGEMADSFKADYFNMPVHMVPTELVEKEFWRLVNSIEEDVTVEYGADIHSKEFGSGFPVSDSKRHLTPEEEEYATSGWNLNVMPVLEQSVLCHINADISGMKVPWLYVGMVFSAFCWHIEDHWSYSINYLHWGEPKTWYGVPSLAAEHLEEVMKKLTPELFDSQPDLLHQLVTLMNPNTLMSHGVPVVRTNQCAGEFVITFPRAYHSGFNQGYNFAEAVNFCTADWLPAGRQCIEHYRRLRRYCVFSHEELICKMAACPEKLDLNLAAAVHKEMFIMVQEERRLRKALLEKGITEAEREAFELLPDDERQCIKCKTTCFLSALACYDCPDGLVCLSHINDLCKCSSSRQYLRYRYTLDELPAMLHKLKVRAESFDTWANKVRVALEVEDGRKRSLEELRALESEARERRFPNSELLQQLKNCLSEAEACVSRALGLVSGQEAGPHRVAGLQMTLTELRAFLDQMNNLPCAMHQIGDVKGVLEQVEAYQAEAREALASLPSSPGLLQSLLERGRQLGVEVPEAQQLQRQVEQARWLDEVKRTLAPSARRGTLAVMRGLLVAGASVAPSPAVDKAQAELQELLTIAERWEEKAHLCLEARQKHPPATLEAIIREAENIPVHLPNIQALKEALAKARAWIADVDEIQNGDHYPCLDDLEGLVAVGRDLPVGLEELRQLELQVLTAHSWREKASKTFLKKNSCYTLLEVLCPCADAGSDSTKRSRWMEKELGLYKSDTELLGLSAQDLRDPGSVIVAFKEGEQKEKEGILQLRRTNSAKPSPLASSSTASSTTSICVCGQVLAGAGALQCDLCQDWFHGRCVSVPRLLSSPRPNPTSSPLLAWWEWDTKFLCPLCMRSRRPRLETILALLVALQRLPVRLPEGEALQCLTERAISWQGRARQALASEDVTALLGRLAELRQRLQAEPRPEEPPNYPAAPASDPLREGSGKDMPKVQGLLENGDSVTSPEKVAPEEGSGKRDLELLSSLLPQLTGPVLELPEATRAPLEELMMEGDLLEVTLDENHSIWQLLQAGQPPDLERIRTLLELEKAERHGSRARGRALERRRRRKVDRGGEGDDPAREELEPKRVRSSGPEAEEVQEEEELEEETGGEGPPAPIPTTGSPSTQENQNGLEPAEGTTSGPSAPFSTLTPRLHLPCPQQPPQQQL
Procedure, shortened: (§3)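 Full-length human enzymes, Flag-tagged and purified from Sf21 insect cells, assayed for demethylation by AlphaScreen.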

[9] = system: KDM4A catalytic domain (residues 1-350); experiment: Demethylase inhibition, KDM4A catalytic domain; assay type: biochemical
[10] = target: Flag-tagged full-length KDM5B (Homo sapiens, UniProt Q9UGL1); experiment: AlphaLISA / AlphaScreen demethylase assay, KDM5B; assay type: biochemical; conditions: nanomolar enzyme concentration; two independent assays
Flag-tagged full-length KDM5B, sequence (Q9UGL1 whole entry): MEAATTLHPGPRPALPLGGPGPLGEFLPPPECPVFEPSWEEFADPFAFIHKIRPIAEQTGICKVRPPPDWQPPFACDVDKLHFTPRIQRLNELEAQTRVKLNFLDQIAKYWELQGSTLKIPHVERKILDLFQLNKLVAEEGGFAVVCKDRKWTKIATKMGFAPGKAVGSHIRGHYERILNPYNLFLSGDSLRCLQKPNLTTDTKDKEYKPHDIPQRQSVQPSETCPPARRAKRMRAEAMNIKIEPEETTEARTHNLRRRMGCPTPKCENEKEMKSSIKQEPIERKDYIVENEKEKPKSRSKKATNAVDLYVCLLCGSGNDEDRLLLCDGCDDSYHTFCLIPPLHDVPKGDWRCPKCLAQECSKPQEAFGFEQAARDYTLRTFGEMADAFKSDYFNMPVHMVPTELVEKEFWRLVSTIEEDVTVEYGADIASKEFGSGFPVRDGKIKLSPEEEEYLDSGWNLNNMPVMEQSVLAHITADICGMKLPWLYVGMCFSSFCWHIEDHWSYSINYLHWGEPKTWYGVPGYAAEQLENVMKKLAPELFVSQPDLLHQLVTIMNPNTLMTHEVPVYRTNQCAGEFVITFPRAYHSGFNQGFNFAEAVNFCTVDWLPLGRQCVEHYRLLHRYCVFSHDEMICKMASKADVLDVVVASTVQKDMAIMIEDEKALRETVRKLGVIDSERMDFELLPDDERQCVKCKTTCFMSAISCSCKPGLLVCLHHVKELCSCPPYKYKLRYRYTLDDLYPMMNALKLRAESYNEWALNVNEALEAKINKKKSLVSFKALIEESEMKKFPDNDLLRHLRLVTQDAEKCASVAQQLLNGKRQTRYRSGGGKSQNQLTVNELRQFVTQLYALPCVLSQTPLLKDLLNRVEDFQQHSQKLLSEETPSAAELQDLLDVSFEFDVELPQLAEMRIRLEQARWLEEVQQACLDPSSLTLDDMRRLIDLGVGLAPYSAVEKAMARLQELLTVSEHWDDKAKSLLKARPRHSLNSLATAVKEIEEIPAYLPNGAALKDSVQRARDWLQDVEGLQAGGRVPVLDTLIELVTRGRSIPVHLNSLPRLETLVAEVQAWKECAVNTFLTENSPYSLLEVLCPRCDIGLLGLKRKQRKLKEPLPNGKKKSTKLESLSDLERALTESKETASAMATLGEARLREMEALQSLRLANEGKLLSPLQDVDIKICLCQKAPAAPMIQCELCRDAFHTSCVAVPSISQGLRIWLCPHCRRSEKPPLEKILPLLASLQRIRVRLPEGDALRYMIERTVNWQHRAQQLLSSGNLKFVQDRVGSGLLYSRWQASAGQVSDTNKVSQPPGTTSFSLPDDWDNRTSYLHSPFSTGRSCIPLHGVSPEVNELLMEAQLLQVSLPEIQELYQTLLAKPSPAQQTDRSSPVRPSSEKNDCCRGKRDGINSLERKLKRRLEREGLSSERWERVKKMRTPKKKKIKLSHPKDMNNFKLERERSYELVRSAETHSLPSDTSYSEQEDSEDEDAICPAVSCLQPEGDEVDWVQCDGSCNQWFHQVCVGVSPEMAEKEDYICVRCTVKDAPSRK
Procedure, shortened: as §3

[11] = target: Flag-tagged full-length KDM5A (Homo sapiens, UniProt P29375); experiment: AlphaLISA / AlphaScreen demethylase assay, KDM5A; assay type: biochemical; conditions: nanomolar enzyme concentration; two independent assays
Procedure, shortened: as §3

KDM5B and KDM5C = conditions: ref Horton et al., 2016; cited from earlier work

In the case of `CCOC(=O)c1ccnc(CNCC(=O)N(CC)CCN(C)C)c1` [KDM5-C70], the “effect on colony formation” value (PC9 lung cancer cells) is reported as “none were significantly affected”, the “effect on colony formation” value (MDA-MB-231 cells [1]) is reported as “none were significantly affected” and the “H3K4me2/me1, H3K27me3, H3K9me3/H3K36me3 levels” value (MDA-MB-231 cells [2]) is reported as “little impact”. For the same molecule, the “global levels of H3K4me3” value (MDA-MB-231 cells [2]) was “significantly increased”, the “growth inhibited (colony formation)” value (ZR-75-1 cells) was 70% and the “growth inhibited (colony formation)” value (MCF7 cells [3]) was 85%. For the same molecule, the “expression of MT1F mRNA” value (MCF7 cells [4]) was “increase”, the “expression of MT1H mRNA” value (MCF7 cells [4]) was “increase” and the “growth inhibited (colony formation)” value (BT474 cells) was 97%. For the same molecule, the “effect on colony formation” value [5] was “none were significantly affected”, the “H3K4me2/me1, H3K27me3, H3K9me3/H3K36me3 levels” value (MCF7 cells [6]) was “little impact” and the “global levels of H3K4me3” value (MCF7 cells [6]) was “significantly increased”.

For `CCN(CCN(C)C)C(=O)CNCc1cc(C(=O)O)ccn1` [KDM5-C49], the “inhibition of KDM6B activity” value [7] was no more than 50%, the “inhibition of KDM6A activity” value (full-length KDM6A) was no more than 50% and the “IC50, full-length KDM5C” value [8] was “nanomolar range”. For the same molecule, the “weaker potency against KDM4A catalytic domain than against KDM5B catalytic domain or full length KDM5B” value [9] was ~ 10 fold, the “IC50, full-length KDM5B” value [10] was “nanomolar range” and the “IC50, full-length KDM5A” value [11] was “nanomolar range”.

In the case of `O=C(O)CCNc1cc(N2CCc3ccccc3CC2)nc(-c2ccccn2)n1` [GSK-J1], the “more active against KDM5C than against KDM5B” value (KDM5B and KDM5C) is given as ~ 8.5 fold.

For `Clc1ccc(N/N=C(\c2ccccc2)c2ccccn2)nc1` [JIB-04], the “increased potency against KDM5B compared to KDM5C” value (KDM5B and KDM5C) is given as ~ 8 fold.
